Data on 17 compounds can be found in ChEMBL document CHEMBL1268822, “Synthesis and biological evaluation of indolyl glyoxylamides as a new class of antileishmanial agents” (Bioorg Med Chem Lett, 2010).

Usually CC50 stands for the concentration that lowers cell viability or growth by half. Low values mean greater toxicity to the cells, high ones lower toxicity to the cells. The term IC50 denotes the point on the concentration scale where inhibition reaches its midpoint.

Data set [1] is described as follows: Toxicity in mouse J774A1 cells. The data set is classed as cell-based, J774.A1.
The subject of another data set is Leishmania donovani. Nature of the data set: Antileishmanial activity against Leishmania donovani amastigotes infected in mouse J774A1 cells assessed as inhibition of parasite growth after 72 hrs by luciferase reporter gene assay. The class given is functional, organism-based. The following applies: J774.A1, 72 h. Summed up:
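J774A.1 macrophages seeded at 4 × 10⁴ cells/well in RPMI-1640 with 10% fetal calf serum, 37 °C CO₂, 24 h. Stationary-phase promastigotes then added at 4 × 10⁵/well and left to convert to intracellular amastigotes. Medium replaced with compound at 0.62–40 µM for 72 h at 37 °C. Steady Glo luciferase luminescence, growth inhibition relative to untreated controls.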
In general terms: In a reporter assay the amount or activity of a reporter protein is the signal.

A short description of data set [2]: (§1) Selectivity index, ratio of CC50 for mouse J774A1 cells to IC50 for Leishmania donovani amastigotes. The class given is functional, J774.A1. Summed up: (§2)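 Ratio of CC50 in J-774 A-1 cells to IC50 against L. donovani amastigotes.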
A further data set concerns J774.A1. The data set is described as §1. The class given is functional. In a few lines:
as §2

As for `CCc1ccc([C@H]2c3[nH]c4ccccc4c3C[C@H](C(=O)OC)N2C(=O)C(=O)c2c[nH]c3ccccc23)cc1`, half-maximal cytotoxicity in data set [1] (CC50) was put at 30.9 µM. The IC50 in the data set with Leishmania donovani was 8.04 µM. In addition, the “Selectivity Index” value in data set [2] is on record as 3.84.
For `COC(=O)[C@@H]1Cc2c([nH]c3ccccc23)[C@H](c2ccc(C)cc2)N1C(=O)C(=O)c1c[nH]c2ccccc12`, in that order: 27.4 µM, 7.37 µM and 3.72.
Consider sodium stibogluconate, for which, in the data set with J774.A1, the Selectivity Index is 5.53.
Regarding `COC(=O)[C@H]1Cc2c([nH]c3ccccc23)[C@H](c2ccc(C(C)C)cc2)N1C(=O)C(=O)c1c[nH]c2ccccc12`, the cytotoxic concentration (CC50) in data set [1] amounted to 15.1 µM. Further, in the data set on Leishmania donovani, the IC50 was determined as 6.02 µM. Also, in data set [2], the “Selectivity Index” value was found to be 2.51.
In the case of `COC(=O)[C@@H]1Cc2c([nH]c3ccccc23)[C@@H](c2ccc(C)cc2)N1C(=O)C(=O)c1c[nH]c2ccccc12`, the CC50 in data set [1] came to 34.4 µM. In addition, the IC50 in the data set on Leishmania donovani was determined as 6.79 µM. The “Selectivity Index” value in data set [2] is 5.07.
In data set [1], `COC(=O)[C@@H]1Cc2c([nH]c3ccccc23)[C@@H](c2ccccc2Br)N1C(=O)C(=O)c1c[nH]c2ccc(Br)cc12` displayed a CC50 of 7.25 µM. The IC50 in the data set on Leishmania donovani came to 4.09 µM. The “Selectivity Index” value in data set [2] was 1.77.
In the case of `COC(=O)[C@H]1Cc2c([nH]c3ccccc23)[C@@H](c2ccc(C(C)C)cc2)N1C(=O)C(=O)c1c[nH]c2ccc(Br)cc12`, in data set [1], the CC50 was determined as 7.77 µM. In addition, the IC50 in the data set with Leishmania donovani is 3.91 µM. Moreover, the “Selectivity Index” value in data set [2] came out at 1.99.
For `CCc1ccc([C@@H]2c3[nH]c4ccccc4c3C[C@H](C(=O)OC)N2C(=O)C(=O)c2c[nH]c3ccc(Br)cc23)cc1`, in that order: 11.6 µM, 5.36 µM and 2.17.
As to `COC(=O)[C@@H]1Cc2c([nH]c3ccccc23)[C@@H](c2ccc(C)cc2)N1C(=O)C(=O)c1c[nH]c2ccc(Br)cc12`, the CC50 in data set [1] came out at 8.83 µM. Moreover, in the data set with Leishmania donovani, the IC50 was 4.79 µM. Also, the “Selectivity Index” value in data set [2] worked out at 1.84.
Take `COC(=O)[C@@H]1Cc2c([nH]c3ccccc23)[C@@H](c2ccc(Cl)cc2)N1C(=O)C(=O)c1c[nH]c2ccc(Br)cc12`: the CC50 in data set [1] is 7.64 µM. For the same compound, in the data set with Leishmania donovani, the IC50 came to 4.02 µM. Further, the “Selectivity Index” value in data set [2] is 1.9.
For the compound `COC(=O)[C@H]1Cc2c([nH]c3ccccc23)[C@H](c2ccc(C(C)C)cc2)N1C(=O)C(=O)c1c[nH]c2ccc(Br)cc12`, the CC50 in data set [1] came to 9.04 µM. In the data set with Leishmania donovani, the IC50 is 4.44 µM. The “Selectivity Index” value in data set [2] was found to be 2.04.
Consider `COC(=O)[C@H]1Cc2c([nH]c3ccccc23)[C@@H](c2ccc(C(C)C)cc2)N1C(=O)C(=O)c1c[nH]c2ccccc12`, for which the half-maximal cytotoxic concentration (CC50) in data set [1] is 32.6 µM. Further, the IC50 in the data set on Leishmania donovani was 6.74 µM. Moreover, in data set [2], the “Selectivity Index” value is reported as 4.84.
The like results for `CCc1ccc([C@@H]2c3[nH]c4ccccc4c3C[C@H](C(=O)OC)N2C(=O)C(=O)c2c[nH]c3ccccc23)cc1` were, in that order, 163 µM, 5.17 µM and 31.48.
In data set [1], `CCc1ccc([C@H]2c3[nH]c4ccccc4c3C[C@H](C(=O)OC)N2C(=O)C(=O)c2c[nH]c3ccc(Br)cc23)cc1` displayed a CC50 of 9.48 µM. The IC50 in the data set on Leishmania donovani turned out to be 5.86 µM. Besides, in data set [2], the “Selectivity Index” value turned out to be 1.62.
On to `COC(=O)[C@@H]1Cc2c([nH]c3ccccc23)[C@H](c2ccc(C)cc2)N1C(=O)C(=O)c1c[nH]c2ccc(Br)cc12`, for which the midpoint of cytotoxicity in data set [1], the CC50, lay at 10.1 µM. The IC50 in the data set on Leishmania donovani was found to be 5.18 µM. Also, the “Selectivity Index” value in data set [2] was found to be 1.95.
As for `COC(=O)[C@@H]1Cc2c([nH]c3ccccc23)[C@@H](c2ccc(Cl)cc2)N1C(=O)C(=O)c1c[nH]c2ccccc12`, in data set [1], half-maximal cytotoxicity (CC50) was put at 11.3 µM. Further, in the data set on Leishmania donovani, the IC50 amounted to 4.36 µM. The “Selectivity Index” value in data set [2] was determined as 2.6.
For the compound `COC(=O)[C@@H]1Cc2c([nH]c3ccccc23)[C@@H](c2ccccc2Br)N1C(=O)C(=O)c1c[nH]c2ccccc12`, the CC50 in data set [1] was 30.1 µM. In addition, the IC50 in the data set with Leishmania donovani worked out at 3.79 µM. For the same compound, the “Selectivity Index” value in data set [2] was found to be 7.94.
